ChEMBL document CHEMBL2057104, “Identification of myricetin and scutellarein as novel chemical inhibitors of the SARS coronavirus helicase, nsP13” (Bioorg Med Chem Lett, 2012)
Active and inactive are the calls of the source. How the calls were made is not given here.

How the values were obtained:
[1] = tested on: Severe acute respiratory syndrome-related coronavirus; assay: Inhibition of SARS coronavirus nsP13 helicase activity expressed in Escherichia coli Rosetta assessed inhibition of DNA unwinding activity at 10 uM by FRET assay
In short: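 FRET dsDNA-unwinding assay using fluorescein/TAMRA-labelled duplex. When nsP13 unwinds the duplex, fluorescein emission is unquenched. Compound was added to the unwinding reaction at 10 µM, and fluorescence was read at 535 nm.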

Hepacivirus hominis [2] = assay: Inhibition of HCV NS3 helicase overexpressed in Escherichia coli BL21(DE3) assessed as inhibition of DNA unwinding activity at 10 uM by FRET assay
[3] = tested on: Severe acute respiratory syndrome-related coronavirus; assay: Inhibition of SARS coronavirus nsP13 ATP hydrolysis activity expressed in Escherichia coli Rosetta assessed as inhibition of inorganic phosphate release at 10 uM by AM/MG-based colometric analysis in the presence of M13 ssDNA
Hepacivirus hominis [4] = assay: Inhibition of HCV NS3 helicase ATP hydrolysis activity overexpressed in Escherichia coli BL21(DE3) assessed as inhibition of inorganic phosphate release by AM/MG-based colometric analysis in the presence of M13 ssDNA
MCF-10A = assay: Cytotoxicity in human MCF10A cells at 2 uM measured every 24 hrs for 3 days by hemocytometry; format: cell-based; conditions: 72 h
In short: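 MCF10A breast epithelial cells grown at 37°C in 5% CO2 and seeded at 2.0 × 10^5 per well. They were exposed to compound at 2 µM and harvested every 24 h for 3 days. Viable cells were counted by hemacytometer. Results are mean ± standard deviation, n = 6, compared by Student t-test.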

Compound | inhibition [1] | inhibition (Hepacivirus hominis [2]) | inhibition [3] | inhibition (Hepacivirus hominis [4]) | Activity (MCF-10A)
CC1(C)CC[C@]2(C)CC=C3[C@]4(C)CC[C@H]5C(C)(C)[C@@H](O)CC[C@]5(C)[C@H]4CC[C@@]3(C)[C@@H]2C1 | inactive | inactive | 20% | inactive | –
CC1(C)CC[C@]2(C(=O)O)CC[C@]3(C)C(=CC[C@@H]4[C@@]5(C)CC[C@H](O)C(C)(C)[C@@H]5CC[C@]43C)[C@@H]2C1 | inactive | inactive | – | inactive | –
COc1c(O)cc2oc3cc(O)c4c(c3c(=O)c2c1CC=C(C)C)OC(C)(C)CC4 | inactive | inactive | – | inactive | –
O=c1c(O[C@@H]2O[C@H](CO)[C@@H](O)[C@H](O)[C@H]2O)c(-c2ccc(O)c(O)c2)oc2cc(O)cc(O)c12 | inactive | inactive | – | inactive | –
O=c1c(O)c(-c2ccccc2)oc2cc(O)cc(O)c12 | inactive | inactive | – | inactive | –
O=C(/C=C/c1ccccc1)NCCCCNC(=O)Cc1ccc(O)cc1 | inactive | inactive | – | inactive | –
C[C@H]1C(=O)CC[C@@H]2[C@]1(C)CC[C@H]1[C@@]2(C)CC[C@@]2(C)[C@@H]3CC(C)(C)CC[C@]3(C)CC[C@]12C | inactive | inactive | – | inactive | –
Cc1cc(=O)c2c(O)c3c(cc2o1)OC(C)(C)[C@@H](O[C@H]1O[C@@H](CO)[C@H](O)[C@@H](O)[C@@H]1O)C3 | inactive | inactive | – | inactive | –
C[C@H]1[C@H](C)CC[C@]2(C(=O)O)CC[C@]3(C)C(=CC[C@@H]4[C@@]5(C)CC[C@H](O)C(C)(C)[C@@H]5CC[C@]43C)[C@H]12 | inactive | inactive | – | inactive | –
O=c1cc(-c2ccccc2)oc2cc(O)cc(O)c12 | inactive | inactive | – | inactive | –
O=C(/C=C/c1ccc(O)cc1)c1ccc(O)cc1O | inactive | inactive | – | inactive | –
COc1ccc(-c2oc3c(CC=C(C)C)c(O)cc(O)c3c(=O)c2O)cc1 | inactive | inactive | – | inactive | –
COc1ccc([C@@H]2CC(=O)c3c(O)cc(O)cc3O2)cc1O[C@@H]1O[C@H](CO[C@@H]2O[C@@H](C)[C@H](O)[C@@H](O)[C@H]2O)[C@@H](O)[C@H](O)[C@H]1O | inactive | inactive | – | inactive | –
O=C1C[C@@H](c2ccc(O)cc2)Oc2cc(O)cc(O)c21 | inactive | inactive | – | inactive | –
O=c1c(O)c(-c2ccc(O)cc2)oc2cc(O)cc(O)c12 | inactive | inactive | – | inactive | –
O=C(O)c1cc(O)c(O)c(O)c1 | inactive | inactive | – | inactive | –
O=C(O[C@H]1[C@@H]2C=CO[C@@H](O[C@@H]3O[C@H](CO)[C@@H](O)[C@H](O)[C@H]3O)[C@@H]2[C@@]2(CO)O[C@@H]12)c1ccc(O)c(O)c1 | inactive | inactive | – | inactive | –
O=c1cc(-c2ccccc2)oc2cc(O)c(O)c(O)c12 | inactive | inactive | – | inactive | –
O=c1c(O[C@@H]2O[C@H](CO)[C@H](O)[C@H](O)[C@H]2O)c(-c2ccc(O)c(O)c2)oc2cc(O)cc(O)c12 | inactive | inactive | – | inactive | –
COc1ccc(C(=O)O[C@H]2[C@@H]3C=CO[C@@H](O[C@@H]4O[C@H](CO)[C@@H](O)[C@H](O)[C@H]4O)[C@@H]3[C@@]3(CO)O[C@@H]23)cc1OC | inactive | inactive | – | inactive | –
O=c1c(O)c(-c2cc(O)c(O)c(O)c2)oc2cc(O)cc(O)c12 [MYRICETIN] | inactive | inactive | > 90% | inactive | Non-toxic
CC(C)=CCc1c(O)c(CC=C(C)C)c2oc3c(O)cccc3c(=O)c2c1O | inactive | inactive | – | inactive | –

Compound | inhibition [1] | inhibition (Hepacivirus hominis [2]) | inhibition [3] | inhibition (Hepacivirus hominis [4]) | Activity (MCF-10A)
C=C(C)[C@@H](C)CC[C@@H](C)[C@H]1CC[C@@]2(C)[C@@H]3CC[C@H]4C(C)(C)C(=O)CC[C@]4(C)C3=CC[C@]12C | inactive | inactive | – | inactive | –
CC1(C)CC[C@]2(C(=O)O)CC=C3[C@]4(C)CC[C@H]5C(C)(C)[C@@H](O)CC[C@]5(C)[C@H]4CC[C@@]3(C)[C@@H]2C1 | inactive | inactive | – | inactive | –
C=C1CC[C@@H]2[C@](C)(CCC[C@]2(C)C(=O)O)[C@H]1CCc1ccoc1 | inactive | inactive | – | inactive | –
COc1ccc(C(=O)O[C@H]2[C@@H]3C=CO[C@@H](O[C@@H]4O[C@H](CO)[C@@H](O)[C@H](O)[C@H]4O)[C@@H]3[C@@]3(CO)O[C@@H]23)cc1O | inactive | inactive | – | inactive | –
O=c1c(-c2ccc(O[C@@H]3O[C@H](CO)[C@@H](O)[C@H](O)[C@H]3O)cc2)coc2cc(O)cc(O)c12 | inactive | inactive | – | inactive | –
O=c1cc(-c2ccc(O)c(-c3c(O)cc(O)c4c(=O)cc(-c5ccc(O)cc5)oc34)c2)oc2cc(O)cc(O)c12 | inactive | inactive | 20% | inactive | –
C[C@@H]1O[C@@H](O[C@H]2[C@H](Oc3cc(O)c4c(c3)O[C@H](c3ccc(O)cc3)CC4=O)O[C@H](CO)[C@@H](O)[C@@H]2O)[C@H](O)[C@H](O)[C@H]1O | inactive | inactive | – | inactive | –
O=c1c(-c2ccc(O)cc2)coc2cc(O[C@@H]3O[C@H](CO)[C@@H](O)[C@H](O)[C@H]3O)ccc12 | inactive | inactive | – | inactive | –
COc1c2c(cc3oc(CO[C@@H]4O[C@H](CO)[C@@H](O)[C@H](O)[C@H]4O)cc(=O)c13)O[C@H](C(C)(C)O)C2 | inactive | inactive | – | inactive | –
C=C(C)C(C)CC[C@@H](C)[C@H]1CC[C@@]2(C)[C@@H]3CC[C@H]4C(C)(C)C(=O)CC[C@]4(C)C3=CC[C@]12C (some centres not stated) | inactive | inactive | – | inactive | –
COc1ccc(-c2cc(=O)c3c(O)cc(O[C@H]4O[C@@H](CO)[C@H](O)[C@@H](O)[C@@H]4O)cc3o2)cc1O | inactive | inactive | – | inactive | –
C=C1CC[C@@H]2[C@H]([C@H]3[C@H]1CC[C@]3(C)O)C2(C)C | inactive | inactive | – | inactive | –
CC(C)=CCOc1c2occc2cc2ccc(=O)oc12 | inactive | inactive | – | inactive | –
C=C[C@]1(C)CC[C@@]2(C)C3=CCC[C@](C)(CO)[C@@H]3CC[C@@H]2C1 | inactive | inactive | – | inactive | –
COc1c2c(cc3oc(C)cc(=O)c13)OC(C(C)(C)O)C2 (configuration not stated) | inactive | inactive | – | inactive | –
CC(C)=CCc1c(O)cc2oc3cc(O)c(O)c(CC=C(C)C)c3c(=O)c2c1O | inactive | inactive | – | inactive | –
C[C@H]1[C@H](C)CC[C@]2(C)CC[C@]3(C)C(=CC[C@@H]4[C@@]5(C)CC[C@H](O)C(C)(C)[C@@H]5CC[C@]43C)[C@H]12 | inactive | inactive | – | inactive | –
C=C(C)[C@@H]1CC[C@]2(C(=O)O)CC[C@]3(C)[C@H](CC[C@@H]4[C@@]5(C)CC[C@H](O)C(C)(C)[C@@H]5CC[C@]43C)[C@@H]12 | inactive | inactive | – | inactive | –
C[C@H]1O[C@@H](Oc2c(-c3cc(O)c(O)c(O)c3)oc3cc(O)cc(O)c3c2=O)[C@@H](O)[C@@H](O)[C@@H]1O | inactive | inactive | 20% | inactive | –
C[C@H]1[C@@H](O)CC[C@@H]2[C@]1(C)CC[C@H]1[C@@]2(C)CC[C@@]2(C)[C@@H]3CC(C)(C)CC[C@]3(C)CC[C@]12C | inactive | inactive | – | inactive | –
CC[C@H](CC[C@@H](C)[C@H]1CC[C@H]2[C@@H]3CC=C4C[C@@H](O[C@@H]5O[C@H](CO)[C@@H](O)[C@H](O)[C@H]5O)CC[C@]4(C)[C@H]3CC[C@]12C)C(C)C | inactive | inactive | – | inactive | –
Cc1cc(=O)c2c(O)c3c(cc2o1)OC(C)(C)[C@@H](O)C3 | inactive | inactive | – | inactive | –
